Test results published in ChEMBL document CHEMBL1144171, “Novel hypoglycemic dihydropyridones serendipitously discovered from O- versus C-alkylation in the synthesis of VMAT2 antagonists” (Bioorg Med Chem Lett, 2008).
Activity calls are given as the source filed them. The rule behind the calls is not given here.

Columns and labels:
Rattus norvegicus [1] = experiment: Toxicity in Lewis rat assessed as tonic seizure at 2 mg/kg; format: organism-based; parameters: dose 2 mg/kg; settings: in vivo
Rattus norvegicus [2] = experiment: Hypoglycemic activity in fasted Lewis rat at 2 mg/kg, iv administered 30 mins prior to glucose stimulation measured after 120 mins by glucose tolerance test; format: functional, organism-based; parameters: dose 2 mg/kg
In short: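 Lewis rats fasted 6 h received drug iv at −30 min (2mg/kg), then glucose 2g/kg ip at 0 min; blood glucose followed 120 min. AUC IPGTT by trapezoidal rule, SEM (n=5); drug versus vehicle compared by Student's t test.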

[3] = molecular target: Dipeptidyl peptidase 4 (Homo sapiens) (UniProt P27487); experiment: Inhibition of DPP4 upto 10 uM
Dipeptidyl peptidase 4 (Homo sapiens), sequence (P27487 whole entry, looked up): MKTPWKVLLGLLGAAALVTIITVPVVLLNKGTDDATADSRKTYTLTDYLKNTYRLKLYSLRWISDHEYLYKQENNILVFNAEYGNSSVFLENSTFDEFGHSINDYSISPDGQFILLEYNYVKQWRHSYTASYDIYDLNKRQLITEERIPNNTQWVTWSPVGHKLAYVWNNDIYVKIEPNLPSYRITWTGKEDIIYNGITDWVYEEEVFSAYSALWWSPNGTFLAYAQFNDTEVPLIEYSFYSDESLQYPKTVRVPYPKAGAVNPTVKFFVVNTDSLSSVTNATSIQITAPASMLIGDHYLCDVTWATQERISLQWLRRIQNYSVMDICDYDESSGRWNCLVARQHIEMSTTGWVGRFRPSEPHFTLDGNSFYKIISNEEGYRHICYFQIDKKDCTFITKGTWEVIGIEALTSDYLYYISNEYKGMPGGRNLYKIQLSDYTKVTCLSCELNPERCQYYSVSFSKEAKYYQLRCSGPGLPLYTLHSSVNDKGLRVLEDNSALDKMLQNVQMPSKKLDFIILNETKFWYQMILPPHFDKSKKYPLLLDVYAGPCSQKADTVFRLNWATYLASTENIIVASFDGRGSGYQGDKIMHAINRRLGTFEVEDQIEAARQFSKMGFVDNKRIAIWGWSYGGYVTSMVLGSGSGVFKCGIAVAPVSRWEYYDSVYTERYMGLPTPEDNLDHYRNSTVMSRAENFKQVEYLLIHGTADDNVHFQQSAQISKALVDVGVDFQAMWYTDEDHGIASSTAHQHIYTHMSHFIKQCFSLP

Row | Activity [3] | Structure (SMILES) | Activity (Rattus norvegicus [1]) | Activity (Rattus norvegicus [2])
1 |  | COc1cc2c(cc1OC)C1CC(=O)C(CC(C)C)CN1CC2 (stereo not drawn) [TETRABENAZINE] | Toxic | 
2 |  | COC1=CC(=O)N2CCc3cc(OC)c(OC)cc3C2C1 (stereo not drawn) |  | Active
3 |  | COc1cc2c(cc1OC)C1CC(OCC(C)C)=CC(=O)N1CC2 (stereo not drawn) |  | Active
4 |  | COc1ccc(-c2cc(OCC(C)C)cc(=O)[nH]2)cc1OC |  | inactive
5 | inactive | COc1ccc(C2CC(OCC(C)C)=CC(=O)N2)cc1OC (stereo not drawn) | Non-toxic | Active
6 |  | COc1cc2c(cc1OC)[C@@H]1C[C@H](O)[C@@H](CC(C)C)CN1CC2 | Toxic | Active
7 |  | COc1ccc(C2CC(=O)CC(=O)N2)cc1OC (stereo not drawn) |  | inactive
8 |  | COC1=CC(=O)OC(c2ccc(OC)c(OC)c2)C1 (stereo not drawn) |  | inactive
9 |  | COc1ccc(C2CC(O)C(CC(C)C)CN2)cc1OC (stereo not drawn) |  | Active
10 |  | COc1ccc(C2CC(OCC(C)C)=CC(=O)O2)cc1OC (stereo not drawn) |  | inactive
